According to ChEMBL document CHEMBL3400141, “Substituted piperazines as nootropic agents: 2- or 3-phenyl derivatives structurally related to the cognition-enhancer DM235” (Bioorg Med Chem Lett, 2015):

System: Mus musculus
Assay: Cognition enhancing activity in sc dosed mouse assessed as reversal of scopolamine-induced amnesia measured up to 24 hrs treated 20 mins before training session by passive-avoidance test
Format: functional
Details: read-out: MED
Procedure, shortened: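 Mouse passive-avoidance test (Jarvik and Kopp, slightly modified). Compounds in DMSO/saline (1:10), given s.c. 20 min before training, tested in a 1:10 dose-dilution sequence. Amnesia induced by scopolamine 1.5 mg/kg i.p. immediately after punishment. Mean of 8–16 mice per group; activity reported as minimal effective dose (MED, mg/kg).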

Compound	minimal effective dose [mg/kg]
O=C(c1ccccc1)N1CCNCC1	0.1
CC(=O)N1CCN(S(=O)(=O)c2ccc(F)cc2)C(C)C1 (centres undefined)	0.1
CC(=O)N1CCN(S(=O)(=O)c2ccc(F)cc2)CC1C (centres undefined)	1
CCC(=O)N1CCN(C(=O)c2ccccc2)C(C)C1 (centres undefined)	0.1
CCC(=O)N1CCN(C(=O)c2ccccc2)CC1C (centres undefined)	> 10
CC(=O)N1CCN(S(=O)(=O)c2ccc(F)cc2)CC1	0.01
CCC(=O)N1CCNC(c2ccccc2)C1 (centres undefined)	> 10
CC(=O)N1CCNC(c2ccccc2)C1 (centres undefined)	> 10
O=S(=O)(c1ccc(F)cc1)N1CCNC(c2ccccc2)C1 (centres undefined)	> 10
CCC(=O)N1CCN(C(=O)c2ccccc2)C[C@@H]1c1ccccc1	1
CCC(=O)N1CCN(C(=O)c2ccccc2)C[C@H]1c1ccccc1	0.1
CCC(=O)N1CCN(C(=O)c2ccccc2)C(c2ccccc2)C1 (centres undefined)	1
CC(=O)N1CCN(S(=O)(=O)c2ccc(F)cc2)C(c2ccccc2)C1 (centres undefined)	10
CC(=O)N1CCN(S(=O)(=O)c2ccc(F)cc2)CC1c1ccccc1 (centres undefined)	> 10
CCC(=O)N1CCN(C(=O)c2ccccc2)CC1Cc1ccccc1 (centres undefined)	1
CCC(=O)N1CCN(C(=O)c2ccccc2)C(Cc2ccccc2)C1 (centres undefined)	1
CCC(=O)N1CCNCC1	0.1
CCC(=O)N1CCN2C(=O)c3ccccc3C2C1 (centres undefined)	> 10
O=C1c2ccccc2C2CN(S(=O)(=O)c3ccc(F)cc3)CCN12 (centres undefined)	0.1
O=C(c1ccccc1)N1CCNC(c2ccccc2)C1 (racemic)	> 10
CCC(=O)N1CCN(C(=O)c2ccccc2)CC1c1ccccc1 (racemic)	0.1
NC(=O)CN1CCCC1=O [PIRACETAM]	30
CCC(=O)N1CCN(C(=O)c2ccccc2)CC1 [SUNIFIRAM]	0.001
O=C1CCC2CN(S(=O)(=O)c3ccc(F)cc3)CCN12 (centres undefined) [UNIFIRAM]	0.001
